In ChEMBL document CHEMBL1147988, “Synthesis of bridged piperazines with sigma receptor affinity” (Eur J Med Chem, 2007):

Experiments:
Cavia porcellus = species on record: Cavia porcellus; experiment: Displacement of [3H]MK-801 from NMDA receptor in guinea pig brain membrane at 10 uM; assay type: cell membranes
Procedure, shortened: (§1)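 Single-point screen: percent inhibition of radioligand binding to guinea pig brain membranes with test compound at 10 µM.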

[1] = target: Mu-type opioid receptor (Cavia porcellus) (UniProt P97266); experiment: Displacement of [3H]DAMGO from mu opioid receptor in guinea pig brain membrane at 10 uM; assay type: cell membranes; procedure, shortened: as §1
Mu-type opioid receptor (Cavia porcellus), sequence (P97266 whole entry): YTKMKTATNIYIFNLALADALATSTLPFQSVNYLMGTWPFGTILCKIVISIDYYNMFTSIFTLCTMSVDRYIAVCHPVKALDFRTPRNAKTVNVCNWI

[2] = target: Kappa-type opioid receptor (Cavia porcellus) (UniProt P41144); experiment: Displacement of [3H]U-69593 from kappa opioid receptor in guinea pig brain membrane at 10 uM; assay type: cell membranes
Kappa-type opioid receptor (Cavia porcellus), sequence (P41144 whole entry): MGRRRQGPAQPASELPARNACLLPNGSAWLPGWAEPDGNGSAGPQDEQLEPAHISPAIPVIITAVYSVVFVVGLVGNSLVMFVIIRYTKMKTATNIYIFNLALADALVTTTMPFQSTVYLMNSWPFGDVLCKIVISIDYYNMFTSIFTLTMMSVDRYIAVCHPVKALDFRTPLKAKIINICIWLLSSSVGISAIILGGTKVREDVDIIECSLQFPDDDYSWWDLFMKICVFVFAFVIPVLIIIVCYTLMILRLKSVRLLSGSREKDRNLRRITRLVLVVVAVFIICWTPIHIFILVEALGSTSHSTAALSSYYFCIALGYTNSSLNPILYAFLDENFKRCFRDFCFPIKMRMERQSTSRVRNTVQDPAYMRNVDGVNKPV
Procedure, shortened: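 Single-concentration test reported as percent inhibition of [3H]-U-69593 binding to guinea pig brain membranes. All experiments run in triplicate. Glass fibre filters presoaked 2 h at 4 °C in 0.5% polyethylenimine, then harvested by filtration. Bound radioactivity counted by liquid scintillation at 66% counting efficiency.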

Sigma 2 receptor = experiment: Displacement of [3H]ditolylguanidine from sigma 2 receptor in Sprague-Dawley rat liver membrane; assay type: cell membranes
[3] = target: Sigma non-opioid intracellular receptor 1 (Cavia porcellus, UniProt Q60492); experiment: Displacement of [3H](+)-pentazocine from sigma 1 receptor in guinea pig brain membrane; assay type: cell membranes
Sigma non-opioid intracellular receptor 1, sequence (Q60492 whole entry): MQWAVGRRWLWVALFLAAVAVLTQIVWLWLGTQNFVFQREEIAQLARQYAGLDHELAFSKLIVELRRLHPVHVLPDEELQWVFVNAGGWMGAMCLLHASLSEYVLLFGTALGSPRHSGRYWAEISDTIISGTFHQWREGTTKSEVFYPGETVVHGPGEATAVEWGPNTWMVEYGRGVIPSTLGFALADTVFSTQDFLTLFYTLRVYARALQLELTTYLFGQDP

[4] = target: Kappa-type opioid receptor (Cavia porcellus, UniProt P41144); experiment: Displacement of [3H]U-69593 from kappa opioid receptor in guinea pig brain membrane; assay type: cell membranes
Kappa-type opioid receptor, sequence (P41144 whole entry): as the sequence (P41144 whole entry) above

Mu-type opioid receptor = Mu-type opioid receptor (Cavia porcellus, UniProt P97266); experiment: Displacement of [3H]DAMGO from mu opioid receptor in guinea pig brain membrane; assay type: cell membranes
Mu-type opioid receptor, sequence (P97266 whole entry): as the sequence (P97266 whole entry) above

[5] = target: Sigma non-opioid intracellular receptor 1 (Cavia porcellus) (UniProt Q60492); experiment: Selectivity for guinea pig sigma 1 receptor over rat sigma 2 receptor
Sigma non-opioid intracellular receptor 1 (Cavia porcellus), sequence (Q60492 whole entry): as the sequence (Q60492 whole entry) above

[6] = Displacement of [3H]MK-801 from NMDA receptor in guinea pig brain membrane; assay type: cell membranes, Cavia porcellus

SMILES | inhibition (Cavia porcellus) | inhibition [1] | inhibition [2] | Ki (Sigma 2 receptor) | Ki [3] | Ki [4] | Ki (Mu-type opioid receptor) | Selectivity ratio [5] | Ki [6]
CN1CC2CCC(O)C1CN2Cc1ccccc1 (single isomer, unassigned; form 2) [listing 1 of 2 here] | 21% | 8.5% | 12.6% | – | – | – | – | – | –
O[C@@H]1CCC2CN(CCc3ccccc3)C1CN2Cc1ccccc1 (some centres undefined) | 21.9% | – | – | 0.343 µM | 0.0333 µM | 2.46 µM | 4.96 µM | – | –
CCCCN1CC2CCC(OCc3ccccc3)C1CN2Cc1ccccc1 (centres undefined) | 21.5% | – | – | 0.82 µM | 0.0395 µM | 1.11 µM | 3.32 µM | 21 | –
CN1CC2CCC(O)C1CN2Cc1ccccc1 (single isomer, unassigned; form 1) [listing 1 of 2 here] | – | – | – | 2.89 µM | 4.97 µM | – | – | – | –
CO[C@@H]1CC[C@H]2CN(C)[C@@H]1CN2Cc1ccccc1 | 8.7% | 21.5% | – | 0.327 µM | 1.35 µM | 3.59 µM | – | – | –
CN1C[C@@H]2CC[C@@H](OCc3ccccc3)[C@H]1CN2Cc1ccccc1 | 0% | 70.4% | – | 0.0304 µM | 0.0162 µM | 0.585 µM | – | – | –
CN[C@]1(c2ccccc2Cl)CCCCC1=O [ESKETAMINE] | – | – | – | – | – | – | – | – | 0.108 µM
COC1CCC2CN(CCc3ccccc3)C1CN2Cc1ccccc1 (centres undefined) | 50.5% | 68.6% | – | 0.297 µM | 0.076 µM | 5.02 µM | – | – | –
COC1(OC)CC[C@H]2CN(C)[C@@H]1CN2Cc1ccccc1 | 44.3% | 27.6% | – | 1.83 µM | 3.5 µM | > 10 µM | – | – | –
CN1CC2CCC(O)C1CN2Cc1ccccc1 (single isomer, unassigned; form 1) [listing 2 of 2 here] | 13.7% | 4.7% | 13.2% | – | – | – | – | – | –
OC1CCC2CN(CCc3ccccc3)C1CN2Cc1ccccc1 (single isomer, unassigned) | 20.6% | – | – | 0.588 µM | 0.0295 µM | 1.29 µM | 4.05 µM | – | –
c1ccc(CCN2CC3CCC(OCc4ccccc4)C2CN3Cc2ccccc2)cc1 (centres undefined) | 16.4% | 34.8% | – | 0.628 µM | 0.175 µM | 2.23 µM | – | – | –
CCCCN1CC2CCC(O)C1CN2Cc1ccccc1 (centres undefined) | 52.3% | 37.9% | – | 0.447 µM | 0.0234 µM | 1.6 µM | – | – | –
CN1CC2CCC(O)C1CN2Cc1ccccc1 (single isomer, unassigned; form 2) [listing 2 of 2 here] | – | – | – | 4.18 µM | 2.4 µM | – | – | – | –
CCCCN1CC2CCC(OC)C1CN2Cc1ccccc1 (centres undefined) | 55.5% | 37.4% | – | 0.219 µM | 0.0132 µM | 0.157 µM | – | 16 | –
c1ccc(C2(N3CCCCC3)CCCCC2)cc1 [PHENCYCLIDINE] | – | – | – | – | – | – | – | – | 0.028 µM
